The list is not random: actives were taken first. Their share in the collection is about 2.6%.
MEKK2 mut-MEK5 = signal of MEK5 binding to mutant human MEKK2 PB1 domain | bead flow cytometry, Alexa488-MEK5 binding to MEKK2 mutant | percent response, % at 10 µM | actives 0.35% (n = 290,000) | AID 1530; in the data active = percent response above about 24%, passing the limit was not always enough
MEKK3 PB1 HTS = MEKK3-MEK5 PB1 interaction, increase or decrease; actives 1.4% (n = 290,000); binding response (% of control), % at 10 µM; bead-based flow cytometry, Alexa488-MEK5 binding to MEKK3; actives lie on both sides; 0 = blocked by unlabeled MEK5, 100 = vehicle;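 active = binding response more than 3 SD above or below the average of its plate-row segment, actives on both sides; inconclusive = wells at one plate position flagged as instrument error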;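 also: Alexa488 bead fluorescence after subtracting the streptavidin-only scavenger bead signal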
Target sequence (Q99759 whole entry, looked up): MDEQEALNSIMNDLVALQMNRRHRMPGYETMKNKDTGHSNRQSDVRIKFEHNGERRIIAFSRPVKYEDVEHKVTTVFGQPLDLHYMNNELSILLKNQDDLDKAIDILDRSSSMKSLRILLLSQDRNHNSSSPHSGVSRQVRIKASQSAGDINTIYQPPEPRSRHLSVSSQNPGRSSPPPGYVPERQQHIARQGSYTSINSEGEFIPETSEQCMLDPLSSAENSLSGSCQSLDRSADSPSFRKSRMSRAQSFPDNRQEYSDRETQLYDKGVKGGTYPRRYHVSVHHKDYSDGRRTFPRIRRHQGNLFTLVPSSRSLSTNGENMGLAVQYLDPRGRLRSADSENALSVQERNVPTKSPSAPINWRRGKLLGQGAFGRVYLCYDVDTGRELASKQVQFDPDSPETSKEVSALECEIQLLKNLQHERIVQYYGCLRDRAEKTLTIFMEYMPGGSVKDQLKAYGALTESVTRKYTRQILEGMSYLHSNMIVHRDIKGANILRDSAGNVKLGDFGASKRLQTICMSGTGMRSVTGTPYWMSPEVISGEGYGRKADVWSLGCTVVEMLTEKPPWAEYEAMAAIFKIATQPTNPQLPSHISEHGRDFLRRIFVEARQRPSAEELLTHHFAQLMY
MEKK2wt PB1 HTS = raises or lowers MEK5 binding to wildtype human MEKK2 PB1 domain; bead flow cytometry, Alexa488-MEK5 binding to MEKK2 WT; actives lie on both sides; binding response (% of control), % at 10 µM; actives 1.1% (n = 290,000); AID 1531; in the data active = binding response below about 67% or above about 130%; inconclusive = no clear call, values can overlap the other calls; inactive = in between
Lipid droplet = hepatic lipid droplet formation modulation. AML12 mouse hepatocytes, oleate lipid droplets, BODIPY imaging. inhibition, % at 6.5 µM. actives 0.4% (n = 240,000). AID 1656;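 active = lipid droplet intensity inhibited by at least 50%, with more than 500 cells counted; inconclusive = wells with under 300 cells, treated as cytotoxic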
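Assay system: AML12 hepatocytes (mouse) / Also added: 100 µM oleic acid challenge / Times: overnight treatment with compound plus oleate / Detection: high-content imaging of BODIPY-stained droplets and DAPI nuclei / Evaluation: % inhibition of lipid droplet signal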
MEKK2wt confirm = raises or lowers MEK5 binding to wildtype human MEKK2, retest; shares compounds with MEKK3 PB1 HTS; bead flow cytometry, Alexa488-MEK5 binding to MEKK2 WT; actives lie on both sides; binding response (% of control), % at 10 µM; actives 2.4% (n = 5,900); AID 1892; in the data active = binding response below about 16% or above about 210%; inactive = in between
MEKK2mut-MEK5 = signal of MEK5 binding to mutant human MEKK2, retest; actives 2% (n = 5,900); shares compounds with MEKK3 PB1 HTS; percent response, % at 10 µM; AID 1893; bead flow cytometry, Alexa488-MEK5 binding to MEKK2 mutant; in the data active = percent response mostly above about 71%, no sharp cut-off; inactive = mostly below about 38%;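 also: higher means compound restores mutant binding toward wildtype level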
MEKK3 confirm = confirmation of inhibitors of MEK5 binding to human MEKK3 | shares compounds with MEKK3 PB1 HTS | bead flow cytometry, Alexa488-MEK5 binding to MEKK3; active compounds read low | binding response (% of control), % at 10 µM | actives 1.8% (n = 5,900) | AID 1894;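 active = binding response below 72% of control, or above a set upper limit, though filed actives all read lower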;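 also: 100% = DMSO only wells and 0% = binding blocked by excess unlabeled MEK5; lower values mean stronger disruption of MEK5 binding to MEKK3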
An asterisk follows results filed as active; ? = inconclusive; · = no result shown; [ ] = another dose, or the depositor's remark.

SMILES | MEKK2 mut-MEK5 | MEKK3 PB1 HTS | MEKK2wt PB1 HTS | Lipid droplet | MEKK2wt confirm | MEKK2mut-MEK5 | MEKK3 confirm
CCOCCCn1c(SCC(=O)Nc2ccccc2OC)nc2ccccc2c1=O | -4 | 102 | 96 | 5 | · | · | ·
COc1ccccc1Oc1nnnn1-c1ccc(C(N)=O)cc1 | 4 | 101 | 104 | -30 | · | · | ·
CC(c1ccccc1)N1C(=O)NC(NC(=O)c2cccnc2)(C(F)(F)F)C1=O (stereo not drawn) | -3 | 0.0*[inhibitor] | 0.0*[inhibitor] | -8 | 97 | -8 | 96
FC(F)(F)c1cc(C(F)(F)F)c2ccc(N3CCN(c4ccc(Cl)cc4)CC3)nc2n1 | 6 | 103 | 104 | · | · | · | ·
NC(=O)Cn1c(-c2nonc2N)nc2ccccc21 | -1 | 99 | 101 | 34 | · | · | ·
CC(C)(C)c1cnnn1-c1ccc(NC(=O)c2ccc(Br)o2)cc1 | -41 | 1.0*[inhibitor] | 0.0*[inhibitor] | · | 102 | -1 | 104
O=C(NC(=S)NCc1cccnc1)c1ccccc1[N+](=O)[O-] | -6 | 2.0*[inhibitor] | 2.0*[inhibitor] | 43 | 91 | -6 | 96
COc1ccc(C(N)CCc2ccco2)cc1 (stereo not drawn) | 27* | 113 | 132 | · | 119 | 15 | 98
Cc1cc(OCCOCCNCc2ccccc2)ccc1C(C)C | 6 | 109 | 134* | -4 | 100 | -4 | 103
CCN(CC)CCNC(=O)c1ccc(NC(=O)c2cccc(S(=O)(=O)Nc3ccc(C)cc3)c2)cc1 | 1 | 106 | 114 | 0 | · | · | ·
CS(=O)(=O)c1ccc(Oc2ccc(-c3nnco3)cc2)c([N+](=O)[O-])c1 | -8 | 100 | 93 | -18 | · | · | ·
Cc1ccc(-c2cnn(-c3ccccc3)c2N)cc1 | 5 | 103 | 105 | -3 | · | · | ·
C=CCNC(=S)/N=c1/ccccn1C | -21 | 92 | 84 | 16 | · | · | ·
COc1ccc(C(=O)NC2CCc3ccccc32)cc1OC1CCN(C(C)C)CC1 (stereo not drawn) | 5 | 99 | 104 | -8 | · | · | ·
O=c1ccc2[n+]([O-])c3ccc(O)cc3oc-2c1 | -9 | 92 | 50*[inhibitor] | · | 85 | -7 | 89
O=C(CCCc1nc(-c2ccccc2Cl)no1)NCc1cccnc1 | 9 | 123* | 117 | · | 100 | 0 | 100
Cc1c(Br)c(C(F)(F)F)nn1CC(=O)NCc1ccccc1 | 0 | 132* | 102 | 12 | 91 | -6 | 93
CCOC(=O)C1=NN(C(C)=O)C2(CC(=O)N(c3cccc(C)c3)C2=O)C1 (stereo not drawn) | 0 | 139* | 104 | -5 | 105 | -3 | 103
O=C(CCNC(=O)C1CCN(S(=O)(=O)c2ccccc2)CC1)Nc1cccc(C(F)(F)F)c1 | -1 | 103 | 109 | 13 | · | · | ·
O=C(C1CCCCN1S(=O)(=O)c1ccccc1[N+](=O)[O-])N1CCCCC1 (stereo not drawn) | -2 | 74*[inhibitor] | 90 | -24 | 99 | -2 | 103
Cn1c(Cc2ccc3c(c2)OCO3)nnc1SCC(=O)NC(C)(C)C | -12 | 65*[inhibitor] | 64 | 10 | 104 | -2 | 103
O=C1c2cccnc2C(=O)N1Cc1ccc(F)cc1S(=O)(=O)NCc1ccco1 | -2 | 97 | 97 | -2 | · | · | ·
Fc1cccc(Cl)c1CNCc1cccnc1 | -1 | 98 | 96 | 3 | · | · | ·
Cn1cc(CNCc2cn(C)nc2-c2ccc(C3CCCCC3)cc2)cn1 | 74* | 117 | 205* | 5 | 104 | -5 | 99
Cc1oc(/C=N/NC(=O)CC2(C)OCCO2)cc1Br | 2 | 132* | 111 | -6 | 107 | 6 | 106
SMILES | MEKK2 mut-MEK5 | MEKK3 PB1 HTS | MEKK2wt PB1 HTS | Lipid droplet | MEKK2wt confirm | MEKK2mut-MEK5 | MEKK3 confirm
O=C(O)c1ccc2oc(=O)c(S(=O)(=O)c3ccc(F)cc3)cc2c1 | -1 | 98 | 99 | -7 | · | · | ·
O=C(NCCCN1CCN(c2cccc(Cl)c2)CC1)c1cccc(N2CCCC2=O)c1 | 27* | 109 | 125 | 0 | 113 | 20 | 107
O=C(CSc1ccccc1)N1CCCC(N2CCN(c3ccccc3)CC2)C1 (stereo not drawn) | -5 | 93 | 91 | -12 | · | · | ·
COc1ccc(CCNC(=O)C2CC(=O)N(c3ccc(C)cc3)C2)cc1OC (stereo not drawn) | 3 | 102 | 105 | -8 | · | · | ·
Cc1ccc(Nc2nc(N)c3ccccc3n2)cc1Cl | 7 | 110 | 152* | -2 | 138 | 33 | 106
CC(=O)c1cccc(N=c2scc(-c3ccc(S(=O)(=O)N4CCOCC4)cc3)n2CCO)c1 | -2 | 101 | 100 | -34 | · | · | ·
CCCCC(CC)C1OCC(C[N+]2(C)CCOCC2)O1 (stereo not drawn) | 0 | 105 | 104 | -3 | · | · | ·
Cc1ccc(S(=O)(=O)N(C)C)cc1-n1c(SCC(=O)N(C)C)nc2ccccc2c1=O | -3 | 95 | 94 | 0 | · | · | ·
COc1ccc(CC2(CO)CCN(Cc3ccc4nsnc4c3)CC2)cc1 | -6 | 104 | 102 | -8 | · | · | ·
COc1ccc(N2CCC(CNC(=O)Nc3cccc(OC)c3)C2)cc1 (stereo not drawn) | 2 | 99 | 100 | 5 | · | · | ·
COc1ccc(OCC(=O)N/N=c2\oc3c(OC)cccc3cc2C(N)=O)cc1 | -4 | 87 | 87 | 28 | · | · | ·
NCC(c1ccc(Cl)cc1Cl)c1c[nH]c2ccccc12 (stereo not drawn) | 19 | 109 | 141* | -36 | 137 | 23 | 105
O=C(N/N=C/c1ccc([N+](=O)[O-])cc1)c1cnccn1 | -19 | 66*[inhibitor] | 64 | 38 | 96 | -4 | 93
COc1cc(NC(=S)NCc2ccc(S(N)(=O)=O)cc2)c(OC)cc1Cl | 0 | 59*[inhibitor] | 102 | 10 | 103 | 3 | 101
O=C(CN1CCN(S(=O)(=O)c2ccccc2)CC1)Nc1ccccc1C(=O)c1ccccc1 | 0 | 128* | 103 | -8 | 104 | -4 | 99
N#Cc1ccc2ccn(CC(=O)NCc3ccco3)c2c1 | 13 | 114 | 139* | 15 | 102 | -4 | 99
COc1cc(/C=N/O)ccc1OCc1ccc(Cl)cc1 | -4 | 96 | 92 | 22 | · | · | ·
c1ccc(COc2ccccc2CNc2nn[nH]n2)cc1 | -9 | 67*[inhibitor] | 72 | 15 | 103 | -1 | 103

Source: PubChem BioAssay (several laboratories)
